Mdm2 ligase inh: Mdm2 E3 ligase (human) inhibition; Q00987; cell-based MDM2 ubiquitination luciferase reporter, 2 h; 0 = plate control, 100 = twice control, blank-subtracted; signal enhancement, % at 5 µM; 210,000 compounds, 0.11% hits; AID 1230;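 active = signal enhancement of 30% or more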;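 also: luminescence tracks abundance of the self-degrading MDM2-luciferase fusion protein; higher signal means inhibition of MDM2 E3 ligase activity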
Target sequence (Q00987 whole entry, looked up, the tested form may be a part): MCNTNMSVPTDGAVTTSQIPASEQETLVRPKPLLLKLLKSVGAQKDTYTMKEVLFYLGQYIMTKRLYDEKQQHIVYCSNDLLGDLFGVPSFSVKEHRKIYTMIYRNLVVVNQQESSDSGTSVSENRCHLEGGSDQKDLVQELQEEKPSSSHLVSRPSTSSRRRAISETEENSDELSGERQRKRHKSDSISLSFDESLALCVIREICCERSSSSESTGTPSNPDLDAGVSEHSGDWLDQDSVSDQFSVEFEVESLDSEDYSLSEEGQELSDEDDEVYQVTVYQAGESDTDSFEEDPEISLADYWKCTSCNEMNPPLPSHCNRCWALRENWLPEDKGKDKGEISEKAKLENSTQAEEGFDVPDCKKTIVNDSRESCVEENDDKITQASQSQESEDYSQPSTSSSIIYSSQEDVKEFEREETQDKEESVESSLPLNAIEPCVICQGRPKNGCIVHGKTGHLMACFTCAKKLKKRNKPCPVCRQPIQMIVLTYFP
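test system = mammalian cells stably expressing self-ubiquitinating, self-degrading MDM2 E3–luciferase fusion | quantity = 2000 cells/well | incubation = cell settling 4 h, compound treatment 2 h, both 37 °C | signal = luminescence with SteadyLite reagent, 15 min at room temperature | evaluation = % enhancement relative to plate controls after blank subtraction | benchmarks = plate controls and plate blanks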
Hck Nef HTS: human Hck-Nef kinase inhibition; inhibition, % at 20 µM; Recombinant Hck-YEEI plus Nef, Z-Lyte FRET kinase assay; P08631; 220,000 compounds, 0.68% hits;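 active = Hck-Nef kinase inhibition above about 50%, limit read from the data; inactive = inhibition below that limit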;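 also: 0% = DMSO with Hck plus Nef and 100% = Hck alone without Nef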
Tb hexokinase: blocks Trypanosoma brucei hexokinase 1 activity; recombinant TbHK1, G6PDH-coupled NADH A340; inhibition, % at 10 µM; 220,000 compounds, 0.11% hits;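 active = inhibition of 50% or more in the single-dose primary screen; inactive = inhibition below 50%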
14-3-3 Bad inh: disrupts binding of bovine 14-3-3 zeta to phospho-Bad peptide; P63103; TR-FRET 14-3-3zeta/Dy647-pBad peptide displacement, 1 h; inhibition, % at 21.7 µM; 220,000 compounds, 0.71% hits;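 active = inhibition above about 70%, limit read from the data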;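 also: 0% = full 14-3-3 plus peptide FRET controls and 100% = background without 14-3-3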
Target sequence (P63103 whole entry, looked up): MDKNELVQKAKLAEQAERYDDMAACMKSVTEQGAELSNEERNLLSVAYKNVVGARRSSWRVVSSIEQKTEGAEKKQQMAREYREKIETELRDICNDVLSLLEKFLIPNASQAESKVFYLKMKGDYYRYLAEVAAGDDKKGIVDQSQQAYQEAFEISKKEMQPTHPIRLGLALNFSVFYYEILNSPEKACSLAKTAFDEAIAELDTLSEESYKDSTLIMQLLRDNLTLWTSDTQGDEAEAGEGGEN
Wee1 degr inh: blocks degradation of human Wee1 kinase | P30291 | 220,000 compounds, 1.2% hits | HeLa Luc-Wee1K328M stability, luciferase luminescence; 100% = proteasome inhibitor MG132 effect | reporter increase, % at 5 µM;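 active = activation above the mean of all tested compounds plus 3 SD, set per screening run, cut at about 8.8% in these data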;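 also: cells exposed to compound for 20 h before luminescence read; 0% = DMSO alone and 100% = MG132 at 30 µM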
Wee1 stab conf: human Wee1 degradation inhibition, confirmation; HeLa Luc-Wee1K328M degradation, luminescence; vehicle 0%, proteasome-blocked wells 100%; AID 1410; shares compounds with Wee1 degr inh; activation, % at 5 µM; 1,100 compounds, 4% hits; in the data active = activation above about 8.9%
* marks the source's active call; other numbers are inactive results; nt = no result given. Most compounds without a hit are left out; they make up all but 2.7% or so of the library.

SMILES | Mdm2 ligase inh | Hck Nef HTS | Tb hexokinase | 14-3-3 Bad inh | Wee1 degr inh | Wee1 stab conf
Cc1ccc(-c2nc(=S)c3c(n2Cc2ccco2)CC(C)(C)OC3)cc1 | 0.4 | -1.3 | -43.4 | 4.0 | 12.7* | 0.6
CCOC(=O)C1CCN(S(=O)(=O)c2ccc(NC(C)=O)c(Cl)c2)CC1 | -10.2 | 8.8 | -0.5 | -12.4 | 11.2* | 1.0
COC(=O)c1cc(NC(=O)c2cc(-c3ccc(OC)cc3)oc2C(F)(F)F)ccc1N1CCOCC1 | -20.9 | 5.0 | -22.2 | 5.1 | 11.6* | 1.9
Cn1c(=O)c2cc(S(=O)(=O)NCCC(=O)NCCc3ccc(Cl)cc3)ccc2n(C)c1=O | -11.8 | -0.6 | -0.7 | 55.2 | -2.6 | nt
CC1CCC/C(=N\NC(=O)c2ccncc2)C1 (stereo not given) | -20.4 | 5.2 | 3.6 | 3.3 | -4.4 | nt
CCOC(=O)C1(CC2CCCCO2)CCN(C(=O)Nc2ccccc2SC)CC1 (stereo not given) | -29.8 | 9.3 | -7.1 | -5.6 | 11.7* | 2.5
CCc1[nH]c(C(=O)O)c(C)c1C(=O)OC | -2.3 | -4.5 | -5.2 | -3.7 | -2.1 | nt
C=C1CCN([C@H](C(=O)NCc2ccc(OC)cc2)C(C)C)S(=O)(=O)c2ccccc21 | 4.2 | 28.2 | -7.4 | 67.0 | nt | nt
Oc1nc(Nc2cccc(Cl)c2)sc1/C=C1\C=Nc2ccccc21 | -14.9 | 3.8 | 0.6 | -3.5 | 4.9 | nt
Cc1ccc(C#N)c(SCc2ccccc2F)n1 | -11.4 | 4.8 | -1.0 | 3.0 | 11.0* | 2.8
CCn1c(SCC(=O)N(Cc2ccccc2)C2CCS(=O)(=O)C2)nc2ccccc2c1=O (stereo not given) | -6.5 | 3.2 | -17.5 | -12.2 | 3.0 | nt
CC(=O)C1=C(O)C(=O)N(c2ccc(Br)cn2)C1c1ccccc1F (stereo not given) | 24.7 | -0.7 | -34.8 | 4.8 | -0.7 | nt
Cc1nnc(SCC(=O)Nc2nsc(-c3ccc(C(C)(C)C)cc3)n2)s1 | -24.6 | -0.3 | -9.8 | 2.6 | 18.2* | 1.5
COC(=O)c1ccc(C23CC4(C2)[C@H](CN(CC2CCCCC2)[C@@H]4c2ccccc2)C3c2ccc(Cl)nc2)cc1 (stereo not given in full) | 7.2 | 10.7 | -15.7 | -1.5 | nt | nt
CCOC(=O)C(=NCC1CCCO1)NNc1ccccc1Cl (stereo not given) | nt | 7.6 | -11.6 | 1.4 | 5.6 | nt
Cc1ccccc1-n1c2nc(=O)n(C)c(=O)c-2cc2ccccc21 | 1.9 | 49.2 | -7.2 | 47.6 | 14.4* | 1.0
COc1cc2c(cc1NC(=O)C(C)OC(=O)c1ccc(S(=O)(=O)Nc3ccccc3Cl)cc1)oc1ccccc12 (stereo not given) | -2.7 | 13.5 | 0.7 | 5.5 | 0.4 | nt
CSc1nnc2c(n1)OC(c1ccccn1)N(C(C)=O)c1ccccc1-2 (stereo not given) | -3.2 | -2.7 | -17.3 | -4.5 | 1.6 | nt
Cn1c(NC(=O)Cc2cccc3ccccc23)cc(=O)n(C)c1=O | -7.3 | 11.6 | 0.2 | -2.4 | 13.1* | -2.0
CC(=O)N(C1=C(O)c2ccccc2C(=O)C1=O)C1CCCCC1 | -4.7 | 0.1 | 3.4 | 59.4 | 0.4 | nt
CS(=O)(=O)N1CCc2cc(C(=O)NC3CC3)ccc21 | -4.0 | -18.4 | 1.9 | -5.8 | 14.1* | 3.3
COc1cccc(N2CN(CCc3ccccc3)CNC2=S)c1 | 0.3 | 15.5 | -2.3 | -0.2 | 0.9 | nt
CCCS(=O)c1nc(C)cc(C)c1S(C)(=O)=O (stereo not given) | -1.3 | 17.8 | -2.6 | -13.1 | 0.8 | nt
CC(C)C(O)(C#CCN1CCCCC1)c1ccccc1 (stereo not given) | -5.1 | 1.6 | -8.3 | 80.3* | 12.2* | 2.4
Cc1cccc2cc(CN(Cc3ccccc3)C(=O)N3CCOCC3)c3nnnn3c12 | nt | 8.5 | 4.9 | nt | 3.3 | nt
SMILES | Mdm2 ligase inh | Hck Nef HTS | Tb hexokinase | 14-3-3 Bad inh | Wee1 degr inh | Wee1 stab conf
CCn1c(CSc2nc(C)cc(C)n2)nnc1SCC(=O)N1CCCc2ccccc21 | -23.7 | 0.3 | 5.7 | -2.7 | 14.0* | 1.5
CC(=O)Nc1ccc2nc(NC(=O)c3cccs3)sc2c1 | nt | 24.0 | -35.4 | -1.6 | 11.2* | 0.7
COc1cc2nc(CN3C(=O)c4ccccc4C3=O)oc(=O)c2cc1OC | -4.6 | 0.1 | -1.7 | -17.6 | -2.1 | nt
CC(=O)Nc1ccc2nc(-c3cccs3)[nH]c2c1 | 6.3 | 0.4 | -45.1 | 17.3 | 15.6* | -0.7
COc1ccc(C(CC(=O)c2ccc(C)cc2)C(C#N)C#N)cc1OC (stereo not given) | -4.7 | 4.4 | 11.9 | -23.6 | -1.7 | nt
Cc1ccc(S(=O)(=O)Nc2ccc(NC(=O)c3c(F)c(F)c(F)c(F)c3F)cc2)cc1 | -1.3 | -6.1 | 1.2 | -2.0 | -1.5 | nt
COc1ccc(C2CC(c3ccc(C)o3)=NN2C(C)=O)cc1 (stereo not given) | -12.9 | 4.3 | -5.0 | 4.3 | 11.8* | 1.2
CC1CCCN(C(=O)C2CCN(CCCc3ccccc3)CC2)C1 (stereo not given) | -18.3 | -4.1 | -4.8 | 19.9 | -2.7 | nt
COc1ccc(/C=N/NC(=O)Cn2nc(C)c([N+](=O)[O-])c2C)cc1 | -5.8 | -0.3 | 36.3 | -4.6 | -4.3 | nt
CN(Cc1ccccc1F)c1nc(-c2cccs2)nc2ccccc12 | -2.9 | 0.4 | 15.3 | -19.3 | 13.8* | 4.2
C=CCNCCOCCOc1ccccc1-c1ccccc1 | -1.4 | 14.7 | 5.9 | 26.8 | -1.0 | nt
Cc1ccc(Nc2nc(-c3ccncc3)cs2)cc1 | -10.9 | 0.6 | 0.5 | -6.3 | 18.3* | 7.5
O=C(NC1CCCCC1)c1cc(Cl)ccc1[N+](=O)[O-] | -5.9 | -0.1 | -5.0 | -6.8 | 16.3* | -0.4
COc1ccc2c(c1)c(CC(=O)Nc1cc(C)ccc1C)c(C)n2C(=O)c1ccc(Cl)cc1 | 8.5 | 3.8 | -11.1 | -5.4 | 14.3* | 2.1
C1CCN(c2c3c(nc4nnnn24)CCCC3)CC1 | 11.7 | 0.1 | 1.0 | 5.1 | -0.5 | nt
O=C(Nc1ccc2sccc2c1)c1cccc(N2C(=O)CCC2=O)c1 | -5.0 | 0.0 | -10.2 | -4.4 | 14.6* | 4.5
O=C(NC(=S)Nc1ccccc1O)c1ccc(-c2ccc(Cl)cc2)o1 | -3.6 | 0.4 | -34.7 | -4.6 | 1.3 | nt
CCOC(=O)C1=C(c2ccccc2)O/C(=C(/C#N)C(F)(F)F)S1 | 68.2* | -1.7 | -8.3 | -15.7 | 24.1* | 87.2*
Cc1cc(C)n2nc(CCCCc3nc4nc(C)cc(C)n4n3)nc2n1 | -5.8 | 23.6 | -3.2 | 5.6 | -0.3 | nt
Cc1cc(C)c(C(=O)Cn2nc(C(=O)O)c3ccccc3c2=O)cc1C | -7.8 | -4.1 | -5.6 | -2.5 | -2.0 | nt
Nc1nnc(-c2ccc(Cl)cc2)s1 | -8.0 | -22.7 | 16.8 | -4.7 | 11.5* | 5.3
C/C(=N\Nc1ccc(S(=O)(=O)Nc2ccc(Cl)cc2)cc1[N+](=O)[O-])c1ccc(N2CCOCC2)cc1 | -1.3 | 0.5 | -15.5 | 2.5 | 11.9* | 0.0
O=C(NCCCn1ccnc1)/C(=C\c1cccnc1)NC(=O)c1ccccc1F | -14.2 | 18.6 | 2.0 | -6.5 | 20.9* | -2.1
Cn1cccc1/C=C1\SC(=Nc2ccccc2)NC1=O | -6.3 | 20.5 | -10.5 | -1.5 | 19.3* | 13.5*
Cc1ccc(CC(=O)NCCS(=O)c2ccc(C)cc2)cc1 (stereo not given) | -23.9 | 22.4 | 0.2 | -20.3 | 1.5 | nt
C/C(=N\NC(=O)CCc1ccccc1)C1C(=O)c2ccccc2C1=O | 0.7 | 30.1 | -17.0 | -36.0 | 12.9* | -1.1
